{"source": "paper PMC4828974", "about": "(Cancer research, 2015)", "key": {"[1]": {"molecular_target": "Rac1/2 binding to the WASF3 complex (Homo sapiens, UniProt Q7L576)", "sequence (Q7L576 whole entry)": "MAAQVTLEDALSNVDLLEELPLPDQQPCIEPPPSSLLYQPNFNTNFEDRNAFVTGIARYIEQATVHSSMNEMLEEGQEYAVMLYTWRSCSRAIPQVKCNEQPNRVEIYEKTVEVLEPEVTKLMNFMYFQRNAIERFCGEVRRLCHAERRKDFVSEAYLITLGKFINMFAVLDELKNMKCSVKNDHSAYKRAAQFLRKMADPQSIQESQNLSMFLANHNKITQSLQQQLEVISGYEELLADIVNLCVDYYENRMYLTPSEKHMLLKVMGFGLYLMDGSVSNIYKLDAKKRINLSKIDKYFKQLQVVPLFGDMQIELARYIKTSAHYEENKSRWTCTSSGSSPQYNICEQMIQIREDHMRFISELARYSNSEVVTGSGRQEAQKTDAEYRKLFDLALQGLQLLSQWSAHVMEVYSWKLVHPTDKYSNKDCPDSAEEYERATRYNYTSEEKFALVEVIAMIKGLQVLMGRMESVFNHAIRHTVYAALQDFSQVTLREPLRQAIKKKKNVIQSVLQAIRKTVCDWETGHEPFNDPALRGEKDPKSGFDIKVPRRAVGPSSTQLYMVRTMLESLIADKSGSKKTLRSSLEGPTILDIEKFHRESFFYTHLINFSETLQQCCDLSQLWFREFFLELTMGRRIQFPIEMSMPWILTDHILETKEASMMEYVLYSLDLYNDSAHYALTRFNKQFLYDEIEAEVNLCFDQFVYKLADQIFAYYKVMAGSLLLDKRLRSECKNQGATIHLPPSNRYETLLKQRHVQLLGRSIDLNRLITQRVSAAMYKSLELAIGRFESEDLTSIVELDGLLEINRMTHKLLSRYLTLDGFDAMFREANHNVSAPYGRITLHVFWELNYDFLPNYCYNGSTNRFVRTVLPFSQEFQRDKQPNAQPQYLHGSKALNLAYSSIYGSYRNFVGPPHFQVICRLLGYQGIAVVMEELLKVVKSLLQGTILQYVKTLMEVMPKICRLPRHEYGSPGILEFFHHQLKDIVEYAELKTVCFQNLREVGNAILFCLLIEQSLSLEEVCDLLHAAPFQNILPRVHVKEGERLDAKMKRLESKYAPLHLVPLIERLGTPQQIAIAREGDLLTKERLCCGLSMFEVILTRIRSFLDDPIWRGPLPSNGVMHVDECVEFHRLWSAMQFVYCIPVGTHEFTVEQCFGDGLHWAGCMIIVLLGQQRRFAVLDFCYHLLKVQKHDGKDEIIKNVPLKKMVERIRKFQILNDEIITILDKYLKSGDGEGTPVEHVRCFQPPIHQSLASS", "sequence (Q9Y2A7 whole entry partner)": "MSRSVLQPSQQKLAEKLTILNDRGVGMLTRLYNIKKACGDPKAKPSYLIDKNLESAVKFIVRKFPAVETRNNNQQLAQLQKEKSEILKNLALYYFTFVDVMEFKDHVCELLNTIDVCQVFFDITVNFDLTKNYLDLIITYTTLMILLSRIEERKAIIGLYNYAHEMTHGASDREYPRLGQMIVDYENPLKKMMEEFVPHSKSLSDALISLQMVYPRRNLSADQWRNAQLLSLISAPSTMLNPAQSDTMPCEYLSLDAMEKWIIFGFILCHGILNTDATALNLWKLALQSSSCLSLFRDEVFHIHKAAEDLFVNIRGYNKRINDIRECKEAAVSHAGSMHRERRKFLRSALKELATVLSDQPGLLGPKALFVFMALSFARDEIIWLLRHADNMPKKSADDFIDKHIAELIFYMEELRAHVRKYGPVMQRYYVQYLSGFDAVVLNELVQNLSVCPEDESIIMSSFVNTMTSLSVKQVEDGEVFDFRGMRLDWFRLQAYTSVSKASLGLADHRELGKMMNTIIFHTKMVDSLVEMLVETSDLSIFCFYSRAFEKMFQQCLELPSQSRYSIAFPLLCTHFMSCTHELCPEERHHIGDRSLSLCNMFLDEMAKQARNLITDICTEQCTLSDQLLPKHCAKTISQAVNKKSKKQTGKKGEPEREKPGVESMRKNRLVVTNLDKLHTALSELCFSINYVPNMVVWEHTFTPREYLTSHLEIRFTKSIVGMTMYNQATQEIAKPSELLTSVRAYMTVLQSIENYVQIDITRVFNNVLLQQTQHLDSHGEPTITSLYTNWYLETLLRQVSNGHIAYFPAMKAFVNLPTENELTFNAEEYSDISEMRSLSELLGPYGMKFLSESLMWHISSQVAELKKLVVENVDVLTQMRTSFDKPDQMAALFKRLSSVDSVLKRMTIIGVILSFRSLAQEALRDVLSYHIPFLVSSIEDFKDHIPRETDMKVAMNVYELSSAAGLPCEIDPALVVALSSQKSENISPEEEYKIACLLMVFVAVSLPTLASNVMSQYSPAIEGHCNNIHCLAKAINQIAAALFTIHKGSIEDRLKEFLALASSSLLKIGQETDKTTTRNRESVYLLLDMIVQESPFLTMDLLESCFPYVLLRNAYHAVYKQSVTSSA", "assay": "IP with WASF3 antibodies, western blot for Rac1/Rac2", "type": "cell-based", "conditions": "MDA-MB-231 cells", "procedure,_shortened": "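MDA-MB-231 cells were left untreated or treated with stapled test peptides or a scrambled control peptide. Lysates were immunoprecipitated with anti-WASF3 antibody, and the immunocomplex was western blotted for Rac1 and Rac2.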"}, "[2]": {"molecular_target": "CYFIP1 (Homo sapiens, UniProt Q7L576)", "sequence (Q7L576 whole entry)": "as the sequence (Q7L576 whole entry) above", "assay": "Avidin-biotin pull down with biotinylated stapled peptides, western blot", "type": "binding", "conditions": "2.5 µM versus 10 µM biotinylated peptide, MDA-MB-231 cells", "procedure,_shortened": "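MDA-MB-231 cells exposed to biotin-labelled stapled test peptides at 2.5 or 10 µM, with biotinylated scrambled peptides as controls. Lysates incubated overnight at 4 °C with immobilised avidin resin. Pulled-down material resolved by SDS-PAGE and western blotted for CYFIP1.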"}, "[3]": {"molecular_target": "WASF3-CYFIP1 complex (Homo sapiens, UniProt Q7L576)", "sequence (Q7L576 whole entry)": "as above", "sequence (Q9Y2A7 whole entry partner)": "as the sequence (Q9Y2A7 whole entry partner) above", "assay": "Immunoprecipitation of WASF3, western blot for CYFIP1", "type": "cell-based", "conditions": "MDA-MB-231 cells treated with peptide, IP of WASF3"}, "[4]": {"system": "breast or prostate cancer cells", "assay": "MTS cell proliferation assay", "type": "cell-based", "conditions": "10 µM, over 24 hours"}, "[5]": {"system": "breast and prostate cell lines", "assay": "Scratch wound", "type": "cell-based", "conditions": "scratch wound assay, compared with DMSO and scrambled peptide"}, "[6]": {"system": "breast and prostate cancer cells", "assay": "Transwell invasion assay", "type": "cell-based", "conditions": "for reduction of invasion potential: Transwell, 24 hours, 10 µM, compared with SCR peptides or DMSO; for dose dependence of suppression of cell invasion: high dose 10 µM versus low dose 2.5 µM"}, "[7]": {"system": "WASF3 phosphorylation in MDA-MB-231 cells", "assay": "WASF3 phosphorylation status", "type": "cell-based", "conditions": "for WASF3 phosphorylation levels: MDA-MB-231 cells in serum", "procedure,_shortened": "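MDA-MB-231 cells were treated with stapled peptides, the scrambled control peptide, or the HSP90 inhibitor 17-AAG for comparison. WASF3 was immunoprecipitated, with IgG IP as the negative control. Immunoblots were probed with the PY20 antibody for phosphorylation and with WASF3 antibody for total protein.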"}, "[8]": {"system": "WASF3", "assay": "WASF3 protein levels by western blot", "type": "cell-based", "conditions": "MDA-MB-231 cells cultured in serum"}, "[9]": {"system": "CYFIP1", "assay": "CYFIP1 protein levels by western blot", "type": "cell-based", "conditions": "24 hours treatment"}, "[10]": {"system": "KISS1", "assay": "KISS1 levels by western blot", "type": "cell-based", "conditions": "MDA-MB-231 cells, compared with scrambled peptides"}, "[11]": {"system": "WASF3 phosphorylation in MDA-MB-231 cells", "conditions": "inactivation of HSP90; cited from earlier work"}}}
{"compound": "SRA*LLI*TKIQNELK (sidechain bridge or staple) [SCR1]", "values": [{"measurement": "Rac2 in the WASF3 IP", "setting": "[1]", "result": "present"}]}
{"compound": "LEKKTN*TLA*IIRQL (sidechain bridge or staple) [WAHM2]", "values": [{"measurement": "concentration dependence of CYFIP1 pull down", "setting": "[2]", "result": "concentration-dependent"}, {"measurement": "CYFIP1 in the WASF3 immunocomplex", "setting": "[3]", "result": "not present in the immunocomplex"}, {"measurement": "cell proliferation", "setting": "[4]", "result": "no significant difference in cell proliferation"}, {"measurement": "migration potential / cell motility", "setting": "[5]", "result": "significant reduction in cell motility"}, {"measurement": "reduction of invasion potential", "setting": "[6]", "result": "50–75%"}, {"measurement": "dose dependence of suppression of cell invasion", "setting": "[6]", "result": "dose-dependent effect"}, {"measurement": "WASF3 phosphorylation levels", "setting": "[7]", "result": "dramatic decrease in WASF3 phosphorylation levels"}, {"measurement": "WASF3 protein levels", "setting": "[8]", "result": "without a reduction in WASF3 protein levels"}, {"measurement": "intracellular levels of WASF3 or CYFIP1", "setting": "[9]", "result": "did not affect intracellular levels of either WASF3 or CYFIP1"}, {"measurement": "KISS1 levels", "setting": "[10]", "result": "increased KISS1 levels"}]}
{"compound": "LEK*TNS*LAKIIRQL (sidechain bridge or staple) [WAHM1]", "values": [{"measurement": "concentration dependence of CYFIP1 pull down", "setting": "[2]", "result": "concentration-dependent"}, {"measurement": "CYFIP1 in the WASF3 immunocomplex", "setting": "[3]", "result": "not present in the immunocomplex"}, {"measurement": "cell proliferation", "setting": "[4]", "result": "no significant difference in cell proliferation"}, {"measurement": "migration potential / cell motility", "setting": "[5]", "result": "significant reduction in cell motility"}, {"measurement": "reduction of invasion potential", "setting": "[6]", "result": "50–75%"}, {"measurement": "dose dependence of suppression of cell invasion", "setting": "[6]", "result": "dose-dependent effect"}, {"measurement": "suppression of WASF3 phosphorylation compared with 17-AAG", "setting": "[7]; MDA-MB-231 cells", "result": "more efficient than the 17-AAG HSP90 inhibitor"}, {"measurement": "WASF3 phosphorylation levels", "setting": "[7]", "result": "dramatic decrease in WASF3 phosphorylation levels"}, {"measurement": "WASF3 protein levels", "setting": "[8]", "result": "without a reduction in WASF3 protein levels"}, {"measurement": "intracellular levels of WASF3 or CYFIP1", "setting": "[9]", "result": "did not affect intracellular levels of either WASF3 or CYFIP1"}, {"measurement": "KISS1 levels", "setting": "[10]", "result": "increased KISS1 levels"}, {"measurement": "Rac2 in the WASF3 IP", "setting": "[1]", "result": "could not be detected"}]}
{"compound": "C=CCNC1=C2C[C@@H](C)C[C@H](OC)[C@H](O)[C@@H](C)/C=C(\\C)[C@H](OC(N)=O)[C@@H](OC)/C=C\\C=C(/C)C(=O)NC(=CC1=O)C2=O", "note": "[17-AAG]", "values": [{"measurement": "WASF3 phosphoactivation", "setting": "[11]", "result": "reduced WASF3 phosphoactivation"}]}
